Reference: ChEMBL document CHEMBL2401731, “Synthesis and pharmacological evaluation of 2-aryloxy/arylamino-5-cyanobenzenesulfonylureas as novel thromboxane A₂ receptor antagonists” (Eur J Med Chem, 2013)
The source made the active and inactive calls. The calls are words filed in the database; no cut-off is given here.

Columns and labels:
Thromboxane A2 receptor [1] = biological target: T1, Thromboxane A2 receptor (Homo sapiens, UniProt P21731); test: Antagonist activity at human thromboxane A2 receptor beta over-expressed in HEK293 cells assessed as inhibition of U-46619-induced intracellular calcium mobilization mobilization by fluorescence assay; assay type: functional, cell-based
T1 sequence (P21731 whole entry): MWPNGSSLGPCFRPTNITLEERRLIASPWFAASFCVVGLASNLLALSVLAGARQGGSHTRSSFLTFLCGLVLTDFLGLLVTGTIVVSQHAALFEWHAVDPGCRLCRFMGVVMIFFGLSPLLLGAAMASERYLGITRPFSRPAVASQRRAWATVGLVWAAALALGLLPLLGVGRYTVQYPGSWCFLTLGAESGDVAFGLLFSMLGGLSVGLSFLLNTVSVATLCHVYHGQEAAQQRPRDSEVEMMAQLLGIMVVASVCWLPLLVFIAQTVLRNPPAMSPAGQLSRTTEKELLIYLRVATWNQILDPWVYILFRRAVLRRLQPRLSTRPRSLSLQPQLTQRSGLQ
Method in brief: (§1)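 HEK293 cells stably expressing HA-tagged TPα or TPβ, grown in DMEM/10% FBS. Trypsinized cells washed in Krebs-HEPES buffer, pH 7.4, loaded 1 h with Fluo-4/AM, rinsed, 150,000 cells/well. Compound at 10^-9 to 10^-5 M final, then stimulated with U-46619. Fluorescence read at 538 nm, calibrated to [Ca2+]i with Triton X-100/EGTA. IC50 from concentration-response curves, three independent experiments.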

Homo sapiens = species on record: Homo sapiens; test: Selectivity index, ratio of IC50 for human thromboxane A2 receptor alpha to IC50 for human thromboxane A2 receptor beta
Method in brief: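 IC50 at TPα divided by IC50 at TPβ. Both IC50s come from U-46619-stimulated Fluo-4 calcium mobilization in HEK293 cells stably expressing each isoform. Mean ± SD of three separate experiments.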

Thromboxane A2 receptor [2] = biological target: T1, Thromboxane A2 receptor; test: Antagonist activity at human thromboxane A2 receptor alpha over-expressed in HEK293 cells assessed as inhibition of U-46619-induced intracellular calcium mobilization by fluorescence assay; assay type: functional, cell-based; method in brief: as §1
Platelet = test: Antiplatelet activity against human platelets assessed as inhibition of U-46619-induced platelet aggregation at 10 uM after 1 min; assay type: functional, cell-based
[3] = Antiplatelet activity against human platelets assessed as inhibition of U-46619-induced platelet aggregation at 1 uM after 1 min; assay type: functional, cell-based
Method in brief: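 Human platelet-rich plasma is taken from donors free of medication for at least 14 days, obtained at 100×g for 10 min, and adjusted to […] with platelet-poor plasma. Platelets incubated with test sample or 0.1% DMSO at 37 °C for 1 min, then U-46619 added to trigger aggregation. Aggregation measured by light transmission. Means ± SD, n ≥ 2.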

Row | Compound | IC50 (Thromboxane A2 receptor [1]) [µM] | Ratio IC50 (Homo sapiens) | IC50 (Thromboxane A2 receptor [2]) [µM] | IC50 [3] [µM] | inhibition (Platelet)
1 | CC(C)(C)NC(=O)NS(=O)(=O)c1cc(C#N)ccc1Oc1ccc(Cl)cc1 | 5.27 | 1.1 | 5.64 |  | 
2 | Cc1ccccc1Nc1ccc(C#N)cc1S(=O)(=O)NC(=O)NC(C)C | 10.1 | 0.7 | 7.24 |  | Active
3 | CC(C)NC(=O)NS(=O)(=O)c1cc(C#N)ccc1Oc1ccc(Br)cc1 | 9.13 | 1 | 9.47 |  | 
4 | CCCCCNC(=O)NS(=O)(=O)c1cc(C#N)ccc1Nc1ccc(F)cc1 | 6.45 | 1.05 | 6.78 |  | 
5 | CCCCCNC(=O)NS(=O)(=O)c1cc(C#N)ccc1Oc1ccc(Cl)cc1 | 8.72 | 0.9 | 8.64 |  | 
6 | Cc1cccc(Nc2ccc(C#N)cc2S(=O)(=O)NC(=O)NC(C)C)c1 | 9.11 | 1 | 9.5 |  | Active
7 | CC(C)(C)NC(=O)NS(=O)(=O)c1cc(C#N)ccc1Oc1ccc(F)cc1 | 3.89 | 1.2 | 4.35 |  | 
8 | CCCCCNC(=O)NS(=O)(=O)c1cc(C#N)ccc1Oc1ccc(F)cc1 | 9.53 | 0.9 | 9.43 |  | 
9 | CC(C)(C)NC(=O)NS(=O)(=O)c1cc(C#N)ccc1Oc1ccc(I)cc1 | 5.54 | 0.9 | 5.52 |  | 
10 | CCCCCNC(=O)NS(=O)(=O)c1cc(C#N)ccc1Oc1ccc(I)cc1 | 9.49 | 1 | 9.52 |  | 
11 | CC(C)NC(=O)NS(=O)(=O)c1cc(C#N)ccc1Oc1ccc(I)cc1 | 9.49 | 1 | 9.52 |  | 
12 | CC(C)(C)NC(=O)NS(=O)(=O)c1cc(C#N)ccc1Nc1ccc(F)cc1 | 4.91 | 0.95 | 4.64 |  | 
13 | CC(C)(C)NC(=O)NS(=O)(=O)c1cc(C#N)ccc1Oc1ccc(Br)cc1 | 5.31 | 1.1 | 5.88 |  | 
14 | CCCCCNC(=O)NS(=O)(=O)c1cc(C#N)ccc1Oc1ccc(Br)cc1 | 9.54 | 0.9 | 8.52 |  | 
15 | Cc1ccccc1Nc1ccc(C#N)cc1S(=O)(=O)NC(=O)NC(C)(C)C | 4.78 |  | 2.75 | 0.971 | Active
16 | CC(C)NC(=O)NS(=O)(=O)c1cc(C#N)ccc1Nc1ccc(F)cc1 | 7.83 | 1.04 | 8.17 |  | 
17 | CC(C)NC(=O)NS(=O)(=O)c1cc(C#N)ccc1Oc1ccc(F)cc1 | 9.3 | 1 | 9.62 |  | 
18 | Cc1ccc(Nc2ccc(C#N)cc2S(=O)(=O)NC(=O)NC(C)C)cc1 | 4.22 | 0.9 | 4.11 |  | Active
19 | CCCCCNC(=O)NS(=O)(=O)c1cc(C#N)ccc1Nc1ccccc1C | 7.85 | 0.4 | 3.19 |  | Active
20 | Cc1ccccc1Oc1ccc(C#N)cc1S(=O)(=O)NC(=O)NC(C)C | 6.13 | 1.4 | 8.68 |  | Active
21 | CC(C)NC(=O)NS(=O)(=O)c1cc(C#N)ccc1Oc1ccc(Cl)cc1 | 8.49 | 1.1 | 9.46 |  | 

The next molecules have a lower IC50 (Thromboxane A2 receptor [1]) than those just listed; values first:

Row | IC50 (Thromboxane A2 receptor [1]) [µM] | Ratio IC50 (Homo sapiens) | IC50 (Thromboxane A2 receptor [2]) [µM] | IC50 [3] [µM] | Compound | inhibition (Platelet)
22 | 0.63 | 1.4 | 0.9 |  | CCCCCNC(=O)NS(=O)(=O)c1cc(C#N)ccc1Oc1ccc(C)cc1 | Active
23 | 2.33 | 1.3 | 2.95 |  | CCCCCNC(=O)NS(=O)(=O)c1cc(C#N)ccc1Nc1cccc(C)c1 | Active
24 | 0.68 | 2 | 1.33 |  | CCCCCNC(=O)NS(=O)(=O)c1cc(C#N)ccc1Oc1cccc(C)c1 | Active
25 | 1.35 | 2.3 | 3.05 |  | Cc1ccc(Oc2ccc(C#N)cc2S(=O)(=O)NC(=O)NC(C)C)cc1 | Active
26 | 1.04 |  | 0.85 | 0.504 | Cc1ccc(Nc2ccc(C#N)cc2S(=O)(=O)NC(=O)NC(C)(C)C)cc1 | Active
27 | 1.47 |  | 3.69 | 0.966 | Cc1ccccc1Oc1ccc(C#N)cc1S(=O)(=O)NC(=O)NC(C)(C)C | Active
28 | 1.69 | 1.4 | 2.38 |  | Cc1cccc(Oc2ccc(C#N)cc2S(=O)(=O)NC(=O)NC(C)C)c1 | Active
29 | 2.06 | 0.5 | 1.04 |  | CCCCCNC(=O)NS(=O)(=O)c1cc(C#N)ccc1Nc1ccc(C)cc1 | Active
30 | 0.62 | 1.1 | 0.7 | 0.509 | Cc1ccc(Nc2ccc([N+](=O)[O-])cc2S(=O)(=O)NC(=O)NC(C)(C)C)cc1 | 
31 | 0.69 |  | 1.05 | 0.705 | Cc1cccc(Oc2ccc(C#N)cc2S(=O)(=O)NC(=O)NC(C)(C)C)c1 | Active
32 | 1.78 | 1.3 | 2.24 |  | CCCCCNC(=O)NS(=O)(=O)c1cc(C#N)ccc1Oc1ccccc1C | Active
33 | 0.68 |  | 0.75 | 0.649 | Cc1ccc(Oc2ccc(C#N)cc2S(=O)(=O)NC(=O)NC(C)(C)C)cc1 | Active
34 | 2.2 | 0.7 | 1.59 | 0.726 | Cc1cccc(Nc2ccc(C#N)cc2S(=O)(=O)NC(=O)NC(C)(C)C)c1 | Active
